As usually defined, the IC50 is the concentration needed to halve the response being measured.

52 molecules from ChEMBL document CHEMBL4359903, “1,2,4-Oxadiazole derivatives targeting EGFR and c-Met degradation in TKI resistant NSCLC” (Eur J Med Chem, 2019) can be followed below.

Active and inactive are the calls of the source. The calls are words filed in the database; no cut-off is given here.

Assay [1] has as its system MDA-MB-231. The assay is described as follows: Antiproliferative activity against human MDA-MB-231 cells assessed as reduction in cell viability incubated for 72 hrs by MTT assay. Type of assay: functional, cell-based. Conditions: MDA-MB-231, 72 h. The method, boiled down: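 MTT viability assay after 72 h of drug exposure. Cells seeded at 5000 per well in 10% FBS and left overnight, then treated in 5% FBS. MTT added for 1 h, dye dissolved in DMSO, absorbance read at 570 nm. Viability given relative to vehicle-treated cells.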
A general note: Formazan colour is commonly taken as a measure of viable cells.

Assay [2] concerns the target Hepatocyte growth factor receptor (Homo sapiens) (UniProt P08581). Nature of the assay: Induction of c-MET degradation in human MDA-MB-231 cells assessed as reduction in c-Met expression incubated for 48 hrs by immunoblot analysis. Type of assay: cell-based. The method, boiled down: (§1)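 After 48 h treatment, cells were scraped and lysed in 1% SDS, 50 mM Tris-HCl pH 8.0, 10 mM EDTA with protease and phosphatase inhibitors. Lysates sonicated, protein measured by BCA, equal amounts run on SDS-PAGE and blotted to nitrocellulose. Primary antibodies (EGFR, c-Met, S473-Akt, Akt, GAPDH) used at 1:1000 overnight at 4 °C, HRP secondaries at 1:5000, ECL detection.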
(In general: Immunoblotting shows a protein as a band on a membrane.)

The target in assay [3] is Epidermal growth factor receptor (Homo sapiens) (UniProt P00533). Nature of the assay: Induction of EGFR degradation in human MDA-MB-231 cells assessed as reduction in EGFR expression incubated for 48 hrs by immunoblot analysis. The assay is classed as cell-based. In short, it runs like this:
as §1

In assay [4] the test system is NCI-H1975. Nature of the assay: Antiproliferative activity against human NCI-H1975 cells harbouring EGFR L858R/T790M double mutant assessed as reduction in cell viability incubated for 72 hrs by MTT assay. The assay is classed as functional, cell-based. To be noted: NCI-H1975, 72 h.
A short description of assay [5]: Antiproliferative activity against human CL68 cells harbouring EGFR delE746-A750/T790M mutant assessed as reduction in cell viability incubated for 72 hrs by MTT assay. The assay is classed as functional, cell-based.
Assay [6] deals with A549. The assay is described as follows: Antiproliferative activity against wild type human A549 cells assessed as reduction in cell viability incubated for 72 hrs by MTT assay. The assay is classed as functional, cell-based. To be noted: A549, 72 h.
For assay [7], the system named is CL97. Nature of the assay: Antiproliferative activity against human CL97 cells harbouring EGFR G719A/T790M mutant assessed as reduction in cell viability incubated for 72 hrs by MTT assay. The assay is classed as functional, cell-based. Conditions: CL97, 72 h.
In assay [8] the test system is PC-9. Nature of the assay: Antiproliferative activity against human PC9 cells harbouring EGFR delE746-A750 mutant assessed as reduction in cell viability incubated for 72 hrs by MTT assay. Type of assay: functional, cell-based. To be noted: PC-9, 72 h.

Chain of Epidermal growth factor receptor (Homo sapiens) (P00533 whole entry): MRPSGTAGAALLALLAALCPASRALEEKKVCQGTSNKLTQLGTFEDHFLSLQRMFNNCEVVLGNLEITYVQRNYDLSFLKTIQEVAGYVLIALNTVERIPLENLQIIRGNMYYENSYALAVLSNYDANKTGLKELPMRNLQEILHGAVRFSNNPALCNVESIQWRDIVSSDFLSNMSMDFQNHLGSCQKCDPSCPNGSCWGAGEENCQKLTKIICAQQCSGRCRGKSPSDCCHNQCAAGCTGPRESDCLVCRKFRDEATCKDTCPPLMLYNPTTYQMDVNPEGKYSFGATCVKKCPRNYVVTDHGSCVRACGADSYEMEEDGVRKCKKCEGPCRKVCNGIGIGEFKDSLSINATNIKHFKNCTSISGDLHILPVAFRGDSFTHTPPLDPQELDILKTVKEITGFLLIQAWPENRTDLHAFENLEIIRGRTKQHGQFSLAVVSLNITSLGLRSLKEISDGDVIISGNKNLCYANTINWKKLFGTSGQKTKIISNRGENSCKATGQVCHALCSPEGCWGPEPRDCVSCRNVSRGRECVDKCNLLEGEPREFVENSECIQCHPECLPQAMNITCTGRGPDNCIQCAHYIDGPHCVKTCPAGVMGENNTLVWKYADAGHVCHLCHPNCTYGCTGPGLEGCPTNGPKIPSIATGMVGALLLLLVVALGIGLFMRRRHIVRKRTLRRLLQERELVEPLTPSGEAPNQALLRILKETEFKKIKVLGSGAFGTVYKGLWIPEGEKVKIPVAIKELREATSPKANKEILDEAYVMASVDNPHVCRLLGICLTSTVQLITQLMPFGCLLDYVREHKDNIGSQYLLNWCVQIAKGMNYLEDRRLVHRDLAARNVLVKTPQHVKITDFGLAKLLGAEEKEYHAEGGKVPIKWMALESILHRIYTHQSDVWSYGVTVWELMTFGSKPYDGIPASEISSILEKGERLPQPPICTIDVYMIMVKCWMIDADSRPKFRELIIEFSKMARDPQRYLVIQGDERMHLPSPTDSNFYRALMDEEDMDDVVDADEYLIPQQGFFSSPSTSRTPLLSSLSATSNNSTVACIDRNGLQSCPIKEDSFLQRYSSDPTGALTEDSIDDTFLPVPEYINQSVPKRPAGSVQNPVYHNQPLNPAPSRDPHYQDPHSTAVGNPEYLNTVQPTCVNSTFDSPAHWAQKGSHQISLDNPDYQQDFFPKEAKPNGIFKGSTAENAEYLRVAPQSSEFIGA
Chain of Hepatocyte growth factor receptor (Homo sapiens) (P08581 whole entry): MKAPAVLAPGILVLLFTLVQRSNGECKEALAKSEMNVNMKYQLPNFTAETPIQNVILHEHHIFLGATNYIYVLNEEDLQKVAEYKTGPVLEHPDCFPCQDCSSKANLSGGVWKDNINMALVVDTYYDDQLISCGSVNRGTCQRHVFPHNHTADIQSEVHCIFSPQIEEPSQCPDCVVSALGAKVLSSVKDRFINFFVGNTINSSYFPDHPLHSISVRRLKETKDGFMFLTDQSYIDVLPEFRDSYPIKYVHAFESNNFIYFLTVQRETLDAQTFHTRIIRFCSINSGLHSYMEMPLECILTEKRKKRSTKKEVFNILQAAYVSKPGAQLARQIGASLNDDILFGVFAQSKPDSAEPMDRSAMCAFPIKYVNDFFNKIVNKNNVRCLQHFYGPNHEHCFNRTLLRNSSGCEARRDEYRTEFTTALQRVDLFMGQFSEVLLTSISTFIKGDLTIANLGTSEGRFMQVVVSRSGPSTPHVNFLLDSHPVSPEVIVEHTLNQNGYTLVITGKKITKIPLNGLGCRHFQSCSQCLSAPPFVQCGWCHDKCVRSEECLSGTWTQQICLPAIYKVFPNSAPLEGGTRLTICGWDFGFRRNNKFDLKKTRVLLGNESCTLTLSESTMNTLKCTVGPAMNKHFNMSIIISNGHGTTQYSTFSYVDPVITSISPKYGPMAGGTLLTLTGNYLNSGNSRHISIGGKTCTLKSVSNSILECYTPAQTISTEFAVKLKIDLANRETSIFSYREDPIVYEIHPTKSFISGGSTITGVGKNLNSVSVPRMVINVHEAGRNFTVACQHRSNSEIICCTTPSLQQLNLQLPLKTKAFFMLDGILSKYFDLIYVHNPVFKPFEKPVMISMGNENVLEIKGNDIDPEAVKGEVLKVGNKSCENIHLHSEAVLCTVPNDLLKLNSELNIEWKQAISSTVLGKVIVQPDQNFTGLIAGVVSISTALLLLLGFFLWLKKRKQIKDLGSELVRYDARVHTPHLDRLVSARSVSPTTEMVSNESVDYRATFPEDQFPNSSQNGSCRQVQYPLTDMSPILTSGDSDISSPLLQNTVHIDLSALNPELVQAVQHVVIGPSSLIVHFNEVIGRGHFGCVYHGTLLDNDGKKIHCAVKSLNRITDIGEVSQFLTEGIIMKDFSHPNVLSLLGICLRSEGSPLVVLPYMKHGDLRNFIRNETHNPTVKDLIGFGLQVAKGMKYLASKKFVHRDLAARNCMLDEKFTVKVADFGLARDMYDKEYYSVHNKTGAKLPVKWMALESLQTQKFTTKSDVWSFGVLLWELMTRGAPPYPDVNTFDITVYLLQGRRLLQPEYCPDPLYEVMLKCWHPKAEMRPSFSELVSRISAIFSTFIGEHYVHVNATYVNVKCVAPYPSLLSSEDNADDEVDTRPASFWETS

Consider `Cc1ccc(NC(=O)Nc2cccc(-c3nc(-c4ccc(NC(=O)c5cccnc5)cc4Cl)no3)c2)cc1`, for which the IC50 in assay [1] turned out to be 3.5 µM. As to `CS(=O)(=O)Nc1ccc(NC(=O)Nc2cccc(-c3nc(-c4ccc(NC(=O)c5cccnc5)cc4Cl)no3)c2)cc1`, the outcome in assay [2] was Active. Further, the IC50 in assay [1] is 0.6 µM. Besides, the outcome in assay [3] was inactive.

Take `C=CC(=O)Nc1cc(Nc2nccc(-c3cn(C)c4ccccc34)n2)c(OC)cc1N(C)CCN(C)C` [OSIMERTINIB]: the IC50 in assay [4] is […]; in assay [5], 0.01 µM; in assay [6] it was 5 µM; in assay [7], 0.1 µM; in assay [8], less than 0.01 µM. On to `CC(=O)Nc1ccc(NC(=O)Nc2cccc(-c3nc(-c4ccc(NC(=O)c5cccnc5)cc4Cl)no3)c2)cc1`, for which the IC50 in assay [1] is more than 10 µM. Consider `COc1cccc(NC(=O)Nc2cccc(-c3nc(-c4ccc(NC(=O)c5cccnc5)cc4Cl)no3)c2)c1`, for which the IC50 in assay [1] stood at 6.7 µM. For the molecule `O=C(Nc1cccc(-c2nc(-c3ccc(NC(=O)c4cccnc4)cc3Cl)no2)c1)Nc1cccc(C(F)(F)F)c1`, the result in assay [2] was Active. Moreover, the IC50 in assay [1] was determined as 1.9 µM. Further, the result in assay [3] was inactive. As to `CC(=O)Nc1ccc(S(=O)(=O)Nc2cccc(-c3nc(-c4ccc(NC(=O)c5cccnc5)cc4Cl)no3)c2)cc1Cl`, in assay [1], the IC50 was more than 10 µM.

With `O=C(Nc1cccc(-c2nc(-c3ccc(NC(=O)c4cccnc4)cc3Cl)no2)c1)Nc1ccc(NC(=O)C2CCCC2)c(C(F)(F)F)c1`, the result in assay [2] and in assay [3] was Active. Moreover, the IC50 in assay [1] was determined as 0.3 µM. Regarding `CC(=O)Nc1ccc(S(=O)(=O)Nc2cccc(-c3nc(-c4ccc(NC(=O)c5cccnc5)cc4)no3)c2)cc1`, the IC50 in assay [1] turned out to be 5.2 µM. The same measure, in the same setting: for `COc1cccc(S(=O)(=O)Nc2cccc(-c3nc(-c4ccc(NC(=O)c5cccnc5)cc4Cl)no3)c2)c1` the value was more than 10 µM; for `NS(=O)(=O)c1ccc(NC(=O)Nc2cccc(-c3nc(-c4ccc(NC(=O)c5cccnc5)cc4Cl)no3)c2)cc1`, more than 10 µM.

On to `NS(=O)(=O)c1ccc(S(=O)(=O)Nc2cccc(-c3nc(-c4ccc(NC(=O)c5cccnc5)cc4Cl)no3)c2)cc1`, for which the IC50 in assay [1] is more than 10 µM.

On to `CS(=O)(=O)Nc1ccc(NC(=O)Nc2cccc(-c3nc(-c4ccc(NC(=O)c5cccnc5)cc4Cl)no3)c2)cc1C(F)(F)F`, for which, in assay [1], the IC50 is 0.7 µM. Regarding `CC(=O)Nc1ccc(S(=O)(=O)Nc2cccc(-c3nc(-c4ccc(NC(=O)c5cccnc5)cc4C(F)(F)F)no3)c2)cc1`, the IC50 in assay [1] was more than 10 µM. For `O=C(Nc1cccc(-c2nc(-c3ccc(NC(=O)c4cccnc4)cc3Cl)no2)c1)Nc1ccc(NC(=O)c2cccs2)c(C(F)(F)F)c1`, the IC50 in assay [1] turned out to be 2.9 µM. On the same count and under the same terms, for `Cc1ccc(S(=O)(=O)Nc2cccc(-c3nc(-c4ccc(NC(=O)c5cccnc5)cc4Cl)no3)c2)cc1` the value was more than 10 µM. On to `O=C(Nc1ccc(NS(=O)(=O)C2CC2)cc1)Nc1cccc(-c2nc(-c3ccc(NC(=O)c4cccnc4)cc3Cl)no2)c1`, for which the outcome in assay [2] and in assay [3] was Active. Further, in assay [1], the IC50 amounted to 0.3 µM. Consider `O=C(Nc1cccc(-c2nc(-c3ccc(NC(=O)c4cccnc4)cc3Cl)no2)c1)Nc1cc(C(F)(F)F)cc(C(F)(F)F)c1`, for which, in assay [1], the IC50 amounted to 1.9 µM. Consider `C#Cc1cccc(Nc2ncnc3cc(OCCOC)c(OCCOC)cc23)c1` [ERLOTINIB], for which the IC50 is 10 µM in assay [4], 5 µM in assay [5], more than 20 µM in assay [7] and 0.1 µM in assay [8]. Regarding `CC(=O)Nc1ccc(S(=O)(=O)Nc2cccc(-c3nc(-c4ccc(NC(=O)c5cccnc5)c(C(F)(F)F)c4)no3)c2)cc1`, the IC50 in assay [1] is more than 10 µM. Consider `COc1ccc(NC(=O)Nc2cccc(-c3nc(-c4ccc(NC(=O)c5cccnc5)cc4Cl)no3)c2)cc1C(F)(F)F`, for which the outcome in assay [2] was Active. Moreover, the IC50 in assay [1] was 1.7 µM. Besides, in assay [3], the result was inactive. Turning to `C#Cc1cccc(NC(=O)Nc2cccc(-c3nc(-c4ccc(NC(=O)c5cccnc5)cc4Cl)no3)c2)c1`, the IC50 in assay [1] is more than 10 µM. Same read-out and setting: with `COc1ccc(NC(=O)Nc2cccc(-c3nc(-c4ccc(NC(=O)c5cccnc5)cc4Cl)no3)c2)cc1` the figure was 3 µM; with `O=C(Nc1ccc(S(=O)(=O)Nc2cccc(-c3nc(-c4ccc(NC(=O)c5cccnc5)cc4Cl)no3)c2)cc1)NC1CCCC1`, more than 10 µM; with `CCN(CC)C(=O)Nc1ccc(S(=O)(=O)Nc2cccc(-c3nc(-c4ccc(NC(=O)c5cccnc5)cc4Cl)no3)c2)cc1`, 8.7 µM.

Turning to `CC(=O)Nc1ccc(NC(=O)Nc2cccc(-c3nc(-c4ccc(NC(=O)c5cccnc5)cc4Cl)no3)c2)cc1Br`, the half-inhibitory concentration (IC50) in assay [1] turned out to be 1 µM.

On to `O=C(Nc1ccc(-c2noc(-c3cccc(NS(=O)(=O)c4ccc(NC(=O)N5CCCCC5)cc4)c3)n2)c(Cl)c1)c1cccnc1`, for which, in assay [1], the IC50 is more than 10 µM. `CS(=O)(=O)Nc1cccc(NC(=O)Nc2cccc(-c3nc(-c4ccc(NC(=O)c5cccnc5)cc4Cl)no3)c2)c1`: in assay [1], the IC50 was more than 10 µM. On the same count and under the same terms, for `CC(=O)Nc1ccc(NC(=O)Nc2cccc(-c3nc(-c4ccc(NC(=O)c5cccnc5)cc4Cl)no3)c2)cc1Cl` the value was more than 10 µM; for `O=C(Nc1cccc(-c2nc(-c3ccc(NC(=O)c4cccnc4)cc3Cl)no2)c1)Nc1ccc(Cl)c(C(F)(F)F)c1`, 1.9 µM.

As to `CCNC(=O)Nc1ccc(S(=O)(=O)Nc2cccc(-c3nc(-c4ccc(NC(=O)c5cccnc5)cc4Cl)no3)c2)cc1`, the IC50 in assay [1] amounted to 3.1 µM.

With `O=C(Nc1ccc(Cl)cc1)Nc1cccc(-c2nc(-c3ccc(NC(=O)c4cccnc4)cc3Cl)no2)c1`, the IC50 in assay [1] is more than 10 µM. On to `CC(=O)Nc1ccc(S(=O)(=O)Nc2cccc(-c3nc(-c4ccc(NC(=O)c5cccnc5)cc4Cl)no3)c2)cc1C`, for which the IC50 in assay [1] was more than 10 µM. For `CN(C)C/C=C/C(=O)Nc1cc2c(Nc3ccc(F)c(Cl)c3)ncnc2cc1O[C@H]1CCOC1` [AFATINIB], the IC50 was 1 µM in assay [4]; 0.1 µM in assay [5]; 5 to 10 µM in assay [6]; 0.1 µM in assay [7]; less than 0.01 µM in assay [8].

On to `O=C(Nc1ccccc1)Nc1cccc(-c2nc(-c3ccc(NC(=O)c4cccnc4)cc3Cl)no2)c1`, for which the IC50 in assay [1] was more than 10 µM. Still for that read-out and setting: for `O=C(Nc1ccc(-c2noc(-c3cccc(NS(=O)(=O)c4cccc(Cl)c4)c3)n2)c(Cl)c1)c1cccnc1` the value was more than 10 µM. The same measure, in the same setting: with `NS(=O)(=O)Nc1ccc(NC(=O)Nc2cccc(-c3nc(-c4ccc(NC(=O)c5cccnc5)cc4Cl)no3)c2)cc1` the figure was 8.9 µM.

For the molecule `O=C(Nc1ccc(-c2noc(-c3cccc(NS(=O)(=O)c4ccc(C(F)(F)F)cc4)c3)n2)c(Cl)c1)c1cccnc1`, in assay [1], the IC50 is more than 10 µM.

Regarding `O=C(Nc1ccc(-c2noc(-c3cccc(NS(=O)(=O)c4ccccc4)c3)n2)c(Cl)c1)c1cccnc1`, the IC50 in assay [1] is more than 10 µM. For `COc1cc(NC(=O)c2cccnc2)ccc1-c1noc(-c2cccc(NS(=O)(=O)c3ccc(NC(C)=O)cc3)c2)n1`, the IC50 in assay [1] was more than 10 µM. Take `CS(=O)(=O)Nc1ccc(NC(=O)Nc2cccc(-c3nc(-c4ccc(NC(=O)c5cccnc5)cc4Cl)no3)c2)cc1Cl`: the result in assay [2] was Active. In assay [1], the IC50 was found to be 0.6 µM. In assay [3], the outcome was inactive. On to `CC(=O)Nc1ccc(S(=O)(=O)Nc2cccc(-c3nc(-c4ccc(NC(=O)c5cccnc5)c(Cl)c4)no3)c2)cc1`, for which the IC50 in assay [1] was 4.5 µM. On the same count and under the same terms, for `O=C(Nc1ccc(-c2noc(-c3cccc(NS(=O)(=O)c4ccc(NC(=O)N5CCCC5)cc4)c3)n2)c(Cl)c1)c1cccnc1` the value was 5.8 µM; for `O=C(Nc1ccc(-c2noc(-c3cccc(NS(=O)(=O)c4ccc(NC(=O)N5CCOCC5)cc4)c3)n2)c(Cl)c1)c1cccnc1`, more than 10 µM. In the case of `NC(=O)Nc1ccc(NC(=O)Nc2cccc(-c3nc(-c4ccc(NC(=O)c5cccnc5)cc4Cl)no3)c2)cc1C(F)(F)F`, in assay [1], the IC50 came out at 3.4 µM. Same read-out and setting: for `O=C(Nc1cccc(-c2nc(-c3ccc(NC(=O)c4cccnc4)cc3Cl)no2)c1)c1ccccc1` the value was 12.8 µM; for `CS(=O)(=O)Nc1ccc(NC(=O)Nc2cccc(-c3nc(-c4ccc(NC(=O)c5cccnc5)cc4Cl)no3)c2)cc1Br`, 0.7 µM; for `C#Cc1ccc(NC(=O)Nc2cccc(-c3nc(-c4ccc(NC(=O)c5cccnc5)cc4Cl)no3)c2)cc1`, more than 10 µM.

Regarding `CC(=O)Nc1ccc(S(=O)(=O)Nc2cccc(-c3nc(-c4ccc(NC(=O)c5cccnc5)cc4Cl)no3)c2)cc1`, the IC50 in assay [1] turned out to be 2.5 µM. `NC(=O)Nc1ccc(S(=O)(=O)Nc2cccc(-c3nc(-c4ccc(NC(=O)c5cccnc5)cc4Cl)no3)c2)cc1`: in assay [1], the IC50 was determined as 2.8 µM. For the molecule `CNC(=O)Nc1ccc(S(=O)(=O)Nc2cccc(-c3nc(-c4ccc(NC(=O)c5cccnc5)cc4Cl)no3)c2)cc1`, in assay [1], the IC50 stood at 1.3 µM.

With `COc1cc(-c2noc(-c3cccc(NS(=O)(=O)c4ccc(NC(C)=O)cc4)c3)n2)ccc1NC(=O)c1cccnc1`, the IC50 in assay [1] was more than 10 µM.
